Test [1] relates to Hepatitis B virus. Briefly: Antiviral activity against Hepatitis B virus infected in human HepG2(2.2.15) cells assessed as decrease in intracellular viral DNA level at 2.16 uM after 72 hrs by RT-PCR analysis. It counts as functional, organism-based. Summed up: (§1)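 HepG2.2.15 cells (HBV genome-transfected, MEM + 10% FBS) treated 72 h with drug alone or in two-drug combination. Entecavir 0.6 μg/ml (2.16 μM), adefovir 3 μg/ml (5.9 μM), lamivudine 3 μg/ml (13 μM), oxymatrine 30 μg/ml (113 μM). Intracellular HBV DNA by SYBR Green real-time PCR, relative to untreated. Experiment repeated twice; means and SD, Student's t test.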

Test [2] in a line: Decrease in HscA70-mRNA expression in Hepatitis B virus infected in human HepG2(2.2.15) cells at 13 uM after 24-36 hrs by RT-PCR analysis. The test is classed as functional, cell-based.
The subject of test [3] is Hepatitis B virus. The test can be described thus: Antiviral activity against Hepatitis B virus infected in human HepG2(2.2.15) cells assessed as decrease in intracellular viral DNA level at 13 uM after 72 hrs by RT-PCR analysis. The test is classed as functional, organism-based. Summed up: as §1

Activity calls are given as the source filed them. The calls are words filed in the database; no cut-off is given here.

As to `C=C1[C@H](CO)[C@@H](O)C[C@@H]1n1cnc2c(=O)[nH]c(N)nc21`, the outcome in test [1] was Active.

For `Nc1ccn([C@@H]2CS[C@H](CO)O2)c(=O)n1`, the result in test [2] was inactive. Further, in test [3], the result was Active.

The record behind these values is ChEMBL document CHEMBL1255434, “Heat stress cognate 70 host protein as a potential drug target against drug resistance in hepatitis B virus” (Antimicrob Agents Chemother, 2010).
